Laboratory results from ChEMBL document CHEMBL1649441, “Potency and bactericidal activity of iclaprim against recent clinical gram-positive isolates” (2009).
Values after ≈ are worked out from the molar mass of the structure shown.

Tests used:
Type in all cases: functional
[1] = system: Streptococcus sp. 'group A'; assay: Antibacterial activity against Beta-hemolytic Streptococcus group A assessed as inhibition of bacterial growth at 1 ug/ml by CLSI broth microdilution method
In short: (§1)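 Clinical isolates from skin/soft tissue, bloodstream and respiratory specimens were tested by broth microdilution per CLSI M7-A7 and M100-S18, with quality controls. Values are the number of isolates inhibited at each concentration, or MIC / percent susceptible. Highest concentration tested was 8 µg/ml for iclaprim and trimethoprim-sulfamethoxazole, and 64 µg/ml for trimethoprim.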

[2] = system: Enterococcus faecalis; assay: Antibacterial activity against Enterococcus faecalis assessed as inhibition of bacterial growth at 0.5 ug/ml by CLSI broth microdilution method; in short: as §1
[3] = system: Enterococcus faecalis; assay: Antibacterial activity against Enterococcus faecalis assessed as inhibition of bacterial growth at 0.03 ug/ml by CLSI broth microdilution method; in short: as §1
[4] = system: Enterococcus faecalis; assay: Antibacterial activity against Enterococcus faecalis assessed as inhibition of bacterial growth at 2 ug/ml by CLSI broth microdilution method; in short: as §1
[5] = system: Enterococcus faecalis; assay: Antibacterial activity against Enterococcus faecalis assessed as inhibition of bacterial growth at >8 ug/ml by CLSI broth microdilution method; in short: as §1
[6] = system: Streptococcus sp. 'group A'; assay: Antibacterial activity against Beta-hemolytic Streptococcus group A assessed as inhibition of bacterial growth at […] by CLSI broth microdilution method; also: tested at 0.25 µg/mL
[7] = system: Streptococcus sp. 'group A'; assay: Antibacterial activity against Beta-hemolytic Streptococcus group A assessed as inhibition of bacterial growth at 4 ug/ml by CLSI broth microdilution method; in short: as §1
[8] = system: Streptococcus sp. 'group B'; assay: Antibacterial activity against Beta-hemolytic Streptococcus group B by CLSI broth microdilution method; in short: as §1
[9] = system: Streptococcus sp. 'group B'; assay: Antibacterial activity against Beta-hemolytic Streptococcus group B assessed as inhibition of bacterial growth at 4 ug/ml by CLSI broth microdilution method; in short: as §1
[10] = system: Enterococcus faecium; assay: Antibacterial activity against Enterococcus faecium assessed as inhibition of bacterial growth at 0.06 ug/ml by CLSI broth microdilution method; in short: as §1
[11] = system: Enterococcus faecium; assay: Antibacterial activity against Enterococcus faecium assessed as inhibition of bacterial growth at 0.5 ug/ml by CLSI broth microdilution method
[12] = system: Staphylococcus aureus; assay: Antibacterial activity against Methicillin-resistant Staphylococcus aureus by CLSI broth microdilution method
[13] = system: Enterococcus faecalis; assay: Antibacterial activity against Enterococcus faecalis by CLSI broth microdilution method
[14] = system: Enterococcus faecium; assay: Antibacterial activity against Enterococcus faecium by CLSI broth microdilution method
[15] = system: Streptococcus sp. 'group A'; assay: Antibacterial activity against Beta-hemolytic Streptococcus group A assessed as inhibition of bacterial growth at 0.06 ug/ml by CLSI broth microdilution method; in short: as §1
[16] = system: Staphylococcus aureus; assay: Antibacterial activity against Methicillin-sensitive Staphylococcus aureus assessed as inhibition of bacterial growth at 0.06 ug/ml by CLSI broth microdilution method; conditions: Staphylococcus aureus
[17] = system: Streptococcus sp. 'group A'; assay: Antibacterial activity against Beta-hemolytic Streptococcus group A by CLSI broth microdilution method; in short: as §1
[18] = system: Staphylococcus aureus; assay: Antibacterial activity against Methicillin-sensitive Staphylococcus aureus assessed as inhibition of bacterial growth at 2 ug/ml by CLSI broth microdilution method
[19] = system: Streptococcus sp. 'group A'; assay: Antibacterial activity against Beta-hemolytic Streptococcus group A assessed as inhibition of bacterial growth at 0.5 ug/ml by CLSI broth microdilution method; in short: as §1
[20] = system: Enterococcus faecium; assay: Antibacterial activity against Enterococcus faecium assessed as inhibition of bacterial growth at 0.03 ug/ml by CLSI broth microdilution method; in short: as §1
[21] = system: Enterococcus faecalis; assay: Antibacterial activity against Enterococcus faecalis assessed as inhibition of bacterial growth at 4 ug/ml by CLSI broth microdilution method; in short: as §1
[22] = system: Enterococcus faecalis; assay: Antibacterial activity against Enterococcus faecalis assessed as inhibition of bacterial growth at 0.06 ug/ml by CLSI broth microdilution method; in short: as §1
[23] = system: Streptococcus sp. 'group A'; assay: Antibacterial activity against Beta-hemolytic Streptococcus group A assessed as inhibition of bacterial growth at 8 ug/ml by CLSI broth microdilution method; in short: as §1
[24] = system: Streptococcus sp. 'group B'; assay: Antibacterial activity against Beta-hemolytic Streptococcus group B assessed as inhibition of bacterial growth at 0.06 ug/ml by CLSI broth microdilution method; in short: as §1
[25] = system: Staphylococcus aureus; assay: (§2) Antibacterial activity against Methicillin-sensitive Staphylococcus aureus assessed as inhibition of bacterial growth at […] by CLSI broth microdilution method; conditions: Staphylococcus aureus
[26] = system: Enterococcus faecalis; assay: (§3) Antibacterial activity against Enterococcus faecalis assessed as inhibition of bacterial growth at […] by CLSI broth microdilution method
[27] = system: Streptococcus sp. 'group B'; assay: Antibacterial activity against Beta-hemolytic Streptococcus group B assessed as inhibition of bacterial growth at 0.03 ug/ml by CLSI broth microdilution method; in short: as §1
[28] = system: Staphylococcus aureus; assay: Antibacterial activity against Methicillin-resistant Staphylococcus aureus assessed as inhibition of bacterial growth at 2 ug/ml by CLSI broth microdilution method
In short: (§4)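 Recent clinical isolates from skin/soft tissue, bloodstream and respiratory specimens. Tested by broth microdilution per CLSI M7-A7 and M100-S18, with the appropriate quality controls. The thymidine content of the test medium was assessed to rule out artifactual inhibition.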

[29] = system: Streptococcus sp. 'group B'; assay: Antibacterial activity against Beta-hemolytic Streptococcus group B assessed as inhibition of bacterial growth at 2 ug/ml by CLSI broth microdilution method; in short: as §1
[30] = system: Staphylococcus aureus; assay: Antibacterial activity against Methicillin-sensitive Staphylococcus aureus assessed as inhibition of bacterial growth at 8 ug/ml by CLSI broth microdilution method; in short: as §4
[31] = system: Staphylococcus aureus; assay: Antibacterial activity against Methicillin-resistant Staphylococcus aureus assessed as inhibition of bacterial growth at […] by CLSI broth microdilution method
[32] = system: Streptococcus sp. 'group B'; assay: Antibacterial activity against Beta-hemolytic Streptococcus group B assessed as inhibition of bacterial growth at […] by CLSI broth microdilution method
[33] = system: Enterococcus faecalis; assay: as §3; remark: listed apart in the source
[34] = system: Streptococcus sp. 'group B'; assay: Antibacterial activity against Beta-hemolytic Streptococcus group B assessed as inhibition of bacterial growth at 0.5 ug/ml by CLSI broth microdilution method; in short: as §1
[35] = system: Staphylococcus aureus; assay: Antibacterial activity against Methicillin-sensitive Staphylococcus aureus assessed as inhibition of bacterial growth at 0.5 ug/ml by CLSI broth microdilution method
[36] = system: Enterococcus faecium; assay: (§5) Antibacterial activity against Enterococcus faecium assessed as inhibition of bacterial growth at […] by CLSI broth microdilution method
[37] = system: Staphylococcus aureus; assay: Antibacterial activity against Methicillin-resistant Staphylococcus aureus assessed as inhibition of bacterial growth at 4 ug/ml by CLSI broth microdilution method; in short: as §4
[38] = system: Streptococcus sp. 'group B'; assay: Antibacterial activity against Beta-hemolytic Streptococcus group B assessed as inhibition of bacterial growth at 1 ug/ml by CLSI broth microdilution method; in short: as §1
[39] = system: Enterococcus faecium; assay: as §5; remark: listed apart in the source
[40] = system: Staphylococcus aureus; assay: Antibacterial activity against Methicillin-resistant Staphylococcus aureus assessed as inhibition of bacterial growth at 0.5 ug/ml by CLSI broth microdilution method; in short: as §4
[41] = system: Enterococcus faecium; assay: Antibacterial activity against Enterococcus faecium assessed as inhibition of bacterial growth at 2 ug/ml by CLSI broth microdilution method
[42] = system: Staphylococcus aureus; assay: Antibacterial activity against Methicillin-resistant Staphylococcus aureus assessed as inhibition of bacterial growth at 8 ug/ml by CLSI broth microdilution method; in short: as §4
[43] = system: Staphylococcus aureus; assay: as §2; conditions: Staphylococcus aureus; remark: listed apart in the source

## COc1cc(Cc2cnc(N)nc2N)c2c(c1OC)OC(C1CC1)C=C2 (stereo not drawn)
[1]
  inhibition at 1 µg/mL: 100%
[2]
  inhibition at 0.5 µg/mL: 70.6%
[3]
  inhibition at 0.03 µg/mL: 63.9%
[4]
  inhibition at 2 µg/mL: 71.9%
[5]
  inhibition (INH): 100%
[6]
  inhibition at […]: 100%
[7]
  inhibition at 4 µg/mL: 100%
[8]
  MIC50: 0.12 µg/mL (≈ 0.339 µM)
  MIC90: 0.25 µg/mL (≈ 0.705 µM)
[9]
  inhibition at 4 µg/mL: 100%
[10]
  inhibition at 0.06 µg/mL: 37.6%
[11]
  inhibition at 0.5 µg/mL: 39.3%
[12]
  MIC50: 0.06 µg/mL (≈ 0.169 µM)
  MIC90: 0.12 µg/mL (≈ 0.339 µM)
[13]
  MIC50: 0.015 µg/mL (≈ 0.0423 µM)
  MIC90: 4 µg/mL (≈ 11.3 µM)
[14]
  MIC50: 2 µg/mL (≈ 5.64 µM)
  MIC90: > 8 µg/mL
[15]
  inhibition at 0.06 µg/mL: 99.3%
[16]
  inhibition at 0.06 µg/mL: 58.8%
[17]
  MIC50: 0.015 µg/mL (≈ 0.0423 µM)
  MIC90: 0.03 µg/mL (≈ 0.0846 µM)
[18]
  inhibition at 2 µg/mL: 98.7%
[19]
  inhibition at 0.5 µg/mL: 100%
[20]
  inhibition at 0.03 µg/mL: 37.6%
[21]
  inhibition at 4 µg/mL: 96.8%
[22]
  inhibition at 0.06 µg/mL: 67.1%
[23]
  inhibition at 8 µg/mL: 100%
[24]
  inhibition at 0.06 µg/mL: 5.4%
[25]
  inhibition at […]: 98.5%
[26]
  inhibition at […]: 70.6%
[27]
  inhibition at 0.03 µg/mL: 0.5%
[28]
  inhibition at 2 µg/mL: 94.6%
[29]
  inhibition at 2 µg/mL: 100%
[30]
  inhibition at 8 µg/mL: 100%
[31]
  inhibition at […]: 91.1%
[32]
  inhibition at […]: 55.4%
[33]
  inhibition at […]: 69%
[34]
  inhibition at 0.5 µg/mL: 100%
[35]
  inhibition at 0.5 µg/mL: 98.6%
[36]
  inhibition at […]: 38.3%
[37]
  inhibition at 4 µg/mL: 97.9%
[38]
  inhibition at 1 µg/mL: 100%
[39]
  inhibition at […]: 38%
[40]
  inhibition at 0.5 µg/mL: 92.9%
[41]
  inhibition at 2 µg/mL: 58.1%
[42]
  inhibition at 8 µg/mL: 100%
[43]
  inhibition at […]: 95.6%
